Screens: PubChem BioAssay, several laboratories
TAG inh – inhibitors of triacylglycerol accumulation; H9c2 cells, Nile Red lipid (TAG) fluorescence; cells loaded with 200 µM oleic acid; inhibition, % at 12.5 µM; hit rate 0.66% among 230,000; AID 651582;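 active = pattern-corrected inhibition of lipid staining of at least 50% with the nuclear-stain viability signal not falling by more than 50%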;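 note: 0% = DMSO wells and 100% = triacsin C control wells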
NTR1 ag – agonists of human neurotensin receptor NTR1. P30989. NTR1-U2OS beta-arrestin-GFP spot imaging, agonist mode. activation, % at 20 µM. hit rate 0.17% among 330,000;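 active = activation at or above 40% of the spot to cytoplasm intensity ratio, with at least 20 cells analyzed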;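 note: 0% = DMSO without peptide and 100% = 100 nM NTR1 peptide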
Target sequence (P30989 whole entry, looked up): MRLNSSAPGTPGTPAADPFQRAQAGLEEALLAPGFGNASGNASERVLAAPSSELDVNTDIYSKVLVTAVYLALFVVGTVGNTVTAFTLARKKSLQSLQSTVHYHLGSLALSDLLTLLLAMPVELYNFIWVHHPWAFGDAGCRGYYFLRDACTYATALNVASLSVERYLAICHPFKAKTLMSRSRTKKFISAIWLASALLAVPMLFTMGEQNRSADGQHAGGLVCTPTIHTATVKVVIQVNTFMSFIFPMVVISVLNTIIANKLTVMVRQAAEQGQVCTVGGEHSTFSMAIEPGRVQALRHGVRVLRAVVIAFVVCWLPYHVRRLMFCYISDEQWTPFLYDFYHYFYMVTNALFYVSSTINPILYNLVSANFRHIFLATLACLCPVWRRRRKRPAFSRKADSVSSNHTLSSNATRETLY
GRK2 aptamer HTS – human GRK2 inhibition via aptamer displacement | bead flow cytometry, FAM-aptamer displacement from GRK2 | P25098 | inhibition of aptamer binding, % at 10 µM | hit rate 0.59% among 330,000;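 active = inhibition of aptamer binding above 40%, roughly 3 SD of noise, on plates passing a quality check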;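 note: median bead fluorescence of bound FAM aptamer so fluorescent compounds give negative values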
Beta2AR agonist – activates human beta-2 adrenergic receptor causing internalization; hit rate 0.43% among 340,000; P07550; Am2.2-beta2AR cells, FAP receptor internalization, flow cytometry; AID 504454; response, % (concentration not given with the values);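 active = response above a set limit, near 3 SD of response in nonfluorescent compounds, cut at about 42% in these data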
Hep lipid drop – modulators of hepatic lipid droplet formation; AML12 mouse hepatocytes, oleate lipid droplets, BODIPY imaging; inhibition, % at 6.5 µM; hit rate 0.4% among 240,000;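 active = lipid droplet intensity inhibited by at least 50%, with more than 500 cells counted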
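Test system: AML12 mouse liver cells; schedule: overnight exposure; technique: high-content imaging of BODIPY-stained droplets and DAPI nuclei; read-out: % inhibition of corrected integrated BODIPY droplet signal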
Arr AP2 block – blocks beta-arrestin peptide binding to AP2 adaptin; inhibition, % at 10 µM; FITC-arrestin peptide / GST-AP2 beads, flow cytometry; AP2 beta2 appendage carries R879A mutation; hit rate 0.31% among 340,000;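 active = inhibition above a set limit, near 3 SD of compounds lacking own fluorescence, cut at about 54% in these data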;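 note: plate controls were DMSO wells for no effect and 5 µM unlabelled arrestin peptide for full effect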
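system = GST-tagged AP2 beta2-adaptin appendage (R879A) on 4 µm glutathione beads | reagent = FITC-labelled arrestin peptide probe, 50 nM final | schedule = compound with beads 12 min RT, then probe 1 h RT | signal = HyperCyt-sampled flow cytometry, FL1 channel, ex 488/em 535 nm | read-out = percent response from loss of bead-bound FITC fluorescence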
NTR1 ag confirm – confirmation of agonists of human NTR1; hit rate 38% among 480; activation, % at 20 µM; AID 504550; NTR1-U2OS beta-arrestin-GFP translocation imaging; shares compounds with NTR1 ag;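 active = mean activation at 20 µM of at least 40%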;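 note: 0% = DMSO without peptide and 100% = 100 nM NTR1 peptide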
Active calls of the source: *. This is a sample that favours compounds with a hit; in the whole collection about 2% have one here.

How did CCN(CC(=O)Nc1c(F)cccc1F)C(=O)c1ccc(N2CCOCC2)c([N+](=O)[O-])c1 do in these assays?
TAG inh: 8; NTR1 ag: -1; GRK2 aptamer HTS: 1; Beta2AR agonist: 5; Arr AP2 block: 15

What do the screens show for `CCOc1ccc(C(C(=O)NCC2CCCO2)N(C(=O)c2snc(C(N)=O)c2N)c2ccc(F)cc2)cc1` (configuration not stated)?
NTR1 ag: 44*; GRK2 aptamer HTS: 1; Beta2AR agonist: 4; Hep lipid drop: 4; Arr AP2 block: 40; NTR1 ag confirm: 4

How did Fc1ccc(N2CCN(Cc3cnc(Cl)s3)CC2)cc1 do in these assays?
TAG inh: 9; NTR1 ag: -1; GRK2 aptamer HTS: 1; Beta2AR agonist: 1; Hep lipid drop: -5; Arr AP2 block: 17

Results for COc1cccc(C=Nc2ccc(N3CCOCC3)cc2)c1O ?
TAG inh: 2; NTR1 ag: 0; GRK2 aptamer HTS: 3; Beta2AR agonist: -7; Hep lipid drop: 2; Arr AP2 block: 17

Results for O=C(CNc1cccc(C(F)(F)F)c1)Nc1cccc(S(=O)(=O)N2CCCC2)c1 ?
TAG inh: -12; NTR1 ag: 0; GRK2 aptamer HTS: 2; Beta2AR agonist: 0; Arr AP2 block: 8

How did CCc1nnc(NC(=O)c2cc(-c3ccccn3)nc3ccccc23)s1 do in these assays?
TAG inh: 0; NTR1 ag: 1; GRK2 aptamer HTS: 0; Beta2AR agonist: -15; Hep lipid drop: 5; Arr AP2 block: 29

What do the screens show for `COc1ccc(Cn2c(C3CCCCC3)nc3c(c(=O)c4ccccc4n3C)c2=O)cc1`?
NTR1 ag: 43*; GRK2 aptamer HTS: 3; Hep lipid drop: 1; NTR1 ag confirm: 34

Results for Cn1c(=O)c2c(nc(SCC(=O)NCc3ccc4c(c3)OCO4)n2Cc2ccc(F)cc2)n(C)c1=O ?
TAG inh: -5; NTR1 ag: 6; GRK2 aptamer HTS: 0; Beta2AR agonist: 0; Hep lipid drop: -28; Arr AP2 block: 13

How did O=C(O)C1=CC[C@@H](c2ccc(Cl)cc2)N(S(=O)(=O)c2ccc(Cl)cc2)[C@H]1c1cccc(Cl)c1 do in these assays?
TAG inh: -18; NTR1 ag: 56*; GRK2 aptamer HTS: 5; Beta2AR agonist: 20; Arr AP2 block: 9; NTR1 ag confirm: 9

How did O=C(N/N=C/c1c[nH]c2ccccc12)C1CC1(c1ccccc1)c1ccccc1 (configuration not stated) do in these assays?
NTR1 ag: 54*; GRK2 aptamer HTS: 0; Beta2AR agonist: 7; Hep lipid drop: -4; Arr AP2 block: 8; NTR1 ag confirm: 41*

What do the screens show for `COc1ccc(CCNC(=O)c2cc3c(=O)n4cccc(C)c4nc3n(Cc3ccco3)c2=N)cc1OC`?
NTR1 ag: 42*; GRK2 aptamer HTS: 0; Beta2AR agonist: 24; Hep lipid drop: -10; Arr AP2 block: 23; NTR1 ag confirm: 11

Results for C(=C\c1nc(N2CCCCCC2)c2ccccc2n1)/c1ccccc1 ?
NTR1 ag: 42*; GRK2 aptamer HTS: 1; Beta2AR agonist: -5; Hep lipid drop: -6; Arr AP2 block: 0; NTR1 ag confirm: 17

How did O=c1c2ccccc2c(C=Nc2ccc(O)cc2)c(O)n1Cc1ccccc1 do in these assays?
TAG inh: 11; NTR1 ag: 40; GRK2 aptamer HTS: 19; Beta2AR agonist: -7; Hep lipid drop: 10; Arr AP2 block: 10; NTR1 ag confirm: 5

Results for CC(=O)c1nn(-c2cccc(Br)c2)cc1C(=O)c1ccccc1 ?
TAG inh: 4; NTR1 ag: 3; GRK2 aptamer HTS: 0; Beta2AR agonist: -2; Hep lipid drop: 2; Arr AP2 block: 16

How did CC(C)Cn1c(N)c(C(=O)COC(=O)c2cc(F)cc(F)c2)c(=O)n(C)c1=O do in these assays?
TAG inh: -7; NTR1 ag: 2; GRK2 aptamer HTS: 2; Beta2AR agonist: 14; Hep lipid drop: -14; Arr AP2 block: 21

How did N#Cc1ccc(Nc2nc(-c3ccc(O)cc3O)cs2)cc1C(F)(F)F do in these assays?
TAG inh: -5; NTR1 ag: 41*; GRK2 aptamer HTS: 3; Beta2AR agonist: 7; Arr AP2 block: 2; NTR1 ag confirm: 70*

Results for O=C1Nc2cc(C(=O)NCCCN3CCOCC3)ccc2S/C1=C/c1cccc(Cl)c1 ?
NTR1 ag: 44*; GRK2 aptamer HTS: 0; Beta2AR agonist: 20; Hep lipid drop: 0; Arr AP2 block: 10; NTR1 ag confirm: 4

How did Cc1ccc(NC(=O)COC(=O)CNC(=O)c2cccs2)cc1S(=O)(=O)N1CCOCC1 do in these assays?
TAG inh: -1; Beta2AR agonist: 15; Arr AP2 block: 4

Results for O=C(Nc1ccc(S(=O)(=O)Nc2nccs2)cc1)c1cc(-c2ccccn2)nc2ccccc12 ?
NTR1 ag: -1; GRK2 aptamer HTS: 1; Beta2AR agonist: -5; Hep lipid drop: 7; Arr AP2 block: 37

Results for O=C(/C(=C/c1ccc(Cl)cc1)c1nc2ccccc2[nH]1)c1cccs1 ?
NTR1 ag: 54*; GRK2 aptamer HTS: 0; Beta2AR agonist: 62*; Hep lipid drop: -48; Arr AP2 block: 30; NTR1 ag confirm: 62*

Results for COc1ccc(-c2csc(NC(=O)C3CC(=O)N(Cc4ccccc4)C3)n2)cc1OC (configuration not stated) ?
TAG inh: 19; NTR1 ag: 9; GRK2 aptamer HTS: 2; Beta2AR agonist: 18; Hep lipid drop: -8; Arr AP2 block: -10

Results for CCC(C)Sc1cccc(-c2nc3ccccn3c2NCc2ccccc2)c1 (configuration not stated) ?
TAG inh: -13; NTR1 ag: 40*; GRK2 aptamer HTS: 3; Beta2AR agonist: 29; Arr AP2 block: 35; NTR1 ag confirm: -4

Results for Cc1ccc(S(=O)(=O)N2[C@@H](c3ccc(Cl)cc3)C(C(=O)O)=CC[C@H]2c2cccc(Cl)c2)cc1 ?
TAG inh: 15; NTR1 ag: 2; GRK2 aptamer HTS: 2; Beta2AR agonist: 0; Arr AP2 block: -11

How did O=C(CNC(=O)c1ccc(Cl)cc1)NCc1ccccn1 do in these assays?
TAG inh: -5; NTR1 ag: 1; GRK2 aptamer HTS: 0; Beta2AR agonist: -3; Arr AP2 block: -6

Results for O=[N+]([O-])c1cc(CN2CCOCC2)c2cccnc2c1O ?
Hep lipid drop: 0
